H69AR inhibit: proliferation blockers of H69AR lung cancer cells, primary screen, cell-based, human, 86K library. H69AR lung tumor viability, ATP luminescence, 72 h; hits give low values. viability, % at 10 µM. hit rate 6% among 85,000. AID 598, 2007;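 active means viability at or below 40%; inactive means viability above 40%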;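 further: multidrug resistant small cell line overexpressing MRP-1 efflux transporter; 100% = mean luminescence of untreated control wells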
HCT116 bCat-KO: primary screen for growth suppressors in beta-catenin knockout HCT116 cells (colon tumor, human) | HCT116 beta-catenin knockout viability, CellTiter-Glo, 60 h; hits give low values | viability, % at 10 µM | hit rate 1.5% among 140,000 | AID 818, 2007;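 active means viability at or under a set limit, the compound median less 4 SD, cut at about 6% in these data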;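 further: 0% = Hyamine 1622 control at 20 µM and 100% = untreated cell control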
Lung fibro prol: antiproliferative effect on LL 47 fibroblasts – human, LL 47 cells, CellTiter-Glo luminescence, primary screen. viability, % at 10 µM. hit rate 1.1% among 85,000. LL 47 human lung fibroblast viability, ATP luminescence; hits give low values. AID 719, 2007;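 active means viability at or below 50% in the single dose screen; inactive means viability above 50%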;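 further: compound exposure lasted 72 h before the ATP readout; 100% = median luminescence of untreated cell-only wells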
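Benchmarks: Cell-only wells, no compound | Test system: LL 47 human lung fibroblasts, passage 12 or lower | Input: 1,150 cells/well | Measured by: CellTiter-Glo luminescence measuring cellular ATP | Medium: IMEM, 15% FBS supplement | Schedule: Overnight attachment after seeding, then 72 h compound exposure at 37 °C | Doses: Compound addition at 0.1% DMSO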
HCT116 PTEN-null: growth suppression of PTEN-null HCT116, primary screen, cell-based, CellTiter-Glo; HCT116 PTEN-null viability, 60 h; hits give low values; viability, % at 10 µM; hit rate 1.2% among 140,000; AID 827, 2007;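 active means viability at or below a set limit, 4 SD under the median of all tested compounds, cut at about 3.7% in these data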;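 further: PTEN knockout HCT116 line with beta catenin targeted HCT116 as companion control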
HUVEC prolif 384: inhibitors of HUVEC proliferation, primary screen, cell-based, 384-well | AID 648, 2007 | viability, % at 10 µM (by protocol) | CellTiter-Glo luminescence, 72 h; hits give low values | hit rate 1.1% among 86,000;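 active means viability at or below 30%; inactive means viability above 30%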;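 further: 100% = median luminescence of DMSO-only cell control wells on each plate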
Cav32 inh: Cav3.2 calcium influx blockers – cell-based, Fluo-4 calcium fluorescence, FDSS, MLSMR library, primary screen | Voltage-dependent T-type calcium channel subunit alpha-1H (Homo sapiens), O95180 | Cav3.2-expressing cells; hits give low values | B-score at 10 µM | hit rate 4% among 100,000 | AID 449739, 2010;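 active means single-dose well whose peak fluorescence ratio is a statistical outlier from its plate by either plate-standardised score or position-corrected B-score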
Active calls of the source: *. Sampled rows, rich in hits. Any-hit rate of the full collection: about 7.1%.

How did CC12CCC(C(=O)N3CCCc4ccccc43)(OC1=O)C2(C)C (stereo not drawn) do in these assays?
HCT116 bCat-KO: 80.6; HCT116 PTEN-null: 91.0

Results for CCc1ccc2[nH]c(=O)c(CN(Cc3ccccc3OC)Cc3nnnn3Cc3ccco3)cc2c1 ?
H69AR inhibit: 12.4*; HCT116 bCat-KO: 15.6; Lung fibro prol: 98.0; HCT116 PTEN-null: 8.7; HUVEC prolif 384: 72.8; Cav32 inh: -0.191

What do the screens show for `CCN1C(=O)/C(=C\c2cccn2-c2ccc([N+](=O)[O-])cc2)N(CC)C1=S`?
HCT116 bCat-KO: 82.5; HCT116 PTEN-null: 86.8

Results for CC(C)COC(=O)C1C(=O)CC(C)(O)C(C(=O)OCC(C)C)C1c1cccnc1 (stereo not drawn) ?
H69AR inhibit: 29.4*; HCT116 bCat-KO: 74.7; Lung fibro prol: 98.3; HCT116 PTEN-null: 86.5; HUVEC prolif 384: 94.3; Cav32 inh: 2.87

What do the screens show for `CCCC(C(=O)NCc1ccco1)N(C(=O)CNS(=O)(=O)c1ccc(Cl)cc1)C1CCCC1` (stereo not drawn)?
H69AR inhibit: 80.8; HCT116 bCat-KO: 67.1; Lung fibro prol: 87.0; HCT116 PTEN-null: 73.0; HUVEC prolif 384: 80.6; Cav32 inh: -8.38*

What do the screens show for `O=C(CSc1ccc(Cl)cc1)NC1CCCc2ccccc21` (stereo not drawn)?
HCT116 bCat-KO: 85.6; HCT116 PTEN-null: 92.4

How did COC(=O)c1[nH]c2cc(OC)ccc2c1NC(=O)c1ccc2c(c1)OCO2 do in these assays?
H69AR inhibit: 92.0; HCT116 bCat-KO: 105.0; Lung fibro prol: 96.7; HCT116 PTEN-null: 89.3; HUVEC prolif 384: 77.8; Cav32 inh: -0.0656

What do the screens show for `CC(C)CC(=O)/C=C/n1c(=S)oc2ccccc21`?
HCT116 bCat-KO: 3.8*; HCT116 PTEN-null: 2.4*

Results for COc1ccc(N2CCN(C(c3cccc(OC)c3OC)c3nnnn3C3CCCC3)CC2)cc1 (stereo not drawn) ?
H69AR inhibit: 96.5; HCT116 bCat-KO: 73.9; Lung fibro prol: 91.6; HCT116 PTEN-null: 73.6; HUVEC prolif 384: 121.5; Cav32 inh: -5.41*

What do the screens show for `OC(CNCCc1ccc(C(F)(F)F)cc1)COc1ccc2ccccc2c1` (stereo not drawn)?
HCT116 bCat-KO: 8.9; HCT116 PTEN-null: 22.6

How did COc1cccc(C(=O)c2sc(NC(C)C)nc2N)c1 do in these assays?
H69AR inhibit: 45.9; HCT116 bCat-KO: 4.9*; Lung fibro prol: 42.6*; HCT116 PTEN-null: 3.8; HUVEC prolif 384: 51.8; Cav32 inh: 1.47

What do the screens show for `COC(=O)c1ccc(/C=C/C(=O)c2ccc(OC)c(OC)c2)cc1`?
HCT116 bCat-KO: 3.3*; HCT116 PTEN-null: 1.6*; Cav32 inh: 1.3

What do the screens show for `Cc1csc(NC(=O)c2cc3c(s2)CCCCC3)n1`?
H69AR inhibit: 78.9; HCT116 bCat-KO: 68.2; Lung fibro prol: 81.6; HCT116 PTEN-null: 61.3; HUVEC prolif 384: 78.7; Cav32 inh: -0.0908

What do the screens show for `Cc1ccc(NC(=O)CSc2nnc(-c3n[nH]c4ccccc34)n2-c2ccccc2)c(C)c1`?
HCT116 bCat-KO: 61.9; HCT116 PTEN-null: 52.6

What do the screens show for `O=C(CN(Cc1ccccc1)C(=O)c1cc2c(s1)CCC2)NCc1cccs1`?
H69AR inhibit: 51.9; HCT116 bCat-KO: 72.2; Lung fibro prol: 93.5; HCT116 PTEN-null: 55.5; HUVEC prolif 384: 96.1; Cav32 inh: -4.53*

What do the screens show for `CCOC(=O)CNC(=O)C(=O)c1c(O)[nH]c2ccccc12`?
H69AR inhibit: 91.6; HCT116 bCat-KO: 86.9; Lung fibro prol: 48.1*; HCT116 PTEN-null: 105.4; HUVEC prolif 384: 97.5; Cav32 inh: 0.279

How did CCNC(=O)/C(=C\C=C\c1ccccc1)NC(=O)c1ccc(Br)o1 do in these assays?
HCT116 bCat-KO: 105.8; HCT116 PTEN-null: 103.1

Results for CCOc1ccc2nc(NC(=O)CN3CCC(n4nnc5cc(F)ccc54)CC3)sc2c1 ?
H69AR inhibit: 41.4; HCT116 bCat-KO: 10.0; Lung fibro prol: 88.6; HCT116 PTEN-null: 12.2; HUVEC prolif 384: 9.2*; Cav32 inh: -2.72

Results for CC(C)CNC(=O)c1ccc(COc2ccc(Cl)cc2Cl)o1 ?
H69AR inhibit: 64.4; HCT116 bCat-KO: 80.4; Lung fibro prol: 92.3; HCT116 PTEN-null: 74.4; HUVEC prolif 384: 94.0; Cav32 inh: -4.51*

Results for Cc1ccc(-c2[nH]nc(N)c2N=Nc2ccccc2C)cc1 ?
HCT116 bCat-KO: 3.1*; HCT116 PTEN-null: 5.3; Cav32 inh: 0.883

How did N#Cc1c(-c2ccccc2)c(-c2ccccc2)nn(CC(=O)NNC(=O)Nc2ccc(Cl)c(Cl)c2)c1=O do in these assays?
HCT116 bCat-KO: 35.3; HCT116 PTEN-null: 28.5; Cav32 inh: -6.51*

How did CC(C)NC(=O)NC(=O)COC(=O)c1cccc(S(=O)(=O)N2CCCCC2)c1 do in these assays?
HCT116 bCat-KO: 85.1; HCT116 PTEN-null: 99.6

How did CCOC(=O)c1c(NC(C)=O)sc2c1CCC(C=O)=C2Sc1ccccc1 do in these assays?
H69AR inhibit: 4.6*; HCT116 bCat-KO: 21.1; Lung fibro prol: 17.8*; HUVEC prolif 384: 31.8; Cav32 inh: 0.939

What do the screens show for `CC1=C/C(=N\OS(=O)(=O)c2ccccc2)C(C)=CC1=O`?
HCT116 bCat-KO: 1.8*; HCT116 PTEN-null: 1.7*; Cav32 inh: 2.54

How did COCCn1c(=NC(=O)c2ccc(S(=O)(=O)N3CCc4ccccc4C3)cc2)sc2cc(S(N)(=O)=O)ccc21 do in these assays?
HCT116 bCat-KO: 68.6; HCT116 PTEN-null: 80.4

Results for Cc1cc(C)cc(OCc2nc3ncc(Br)cc3[nH]2)c1 ?
H69AR inhibit: 10.7*; Lung fibro prol: 14.1*; HUVEC prolif 384: 37.9

Results for Cc1sc(NC(=O)c2ccc(Cl)s2)c(C(N)=O)c1C ?
H69AR inhibit: 11.0*; HCT116 bCat-KO: 104.0; Lung fibro prol: 87.8; HCT116 PTEN-null: 92.1; HUVEC prolif 384: 60.0; Cav32 inh: 0.351

What do the screens show for `O=C(N/N=C/c1ccc2c(c1)OCO2)c1sc2cc(Cl)ccc2c1Cl`?
HCT116 bCat-KO: 6.4; HCT116 PTEN-null: 2.1*

Results for CCCNS(=O)(=O)c1ccc(CCC(=O)N2CCN(c3ccc(F)cc3)CC2)cc1 ?
HCT116 bCat-KO: 78.0; HCT116 PTEN-null: 73.0

Compound activity from PubChem BioAssay.
